Screens deposited in PubChem by NMMLSC.
Compounds with a hit are over-represented: about 1.1% of the library has one in this group of screens.
Avidin bead fluor: avidin bead compound fluorescence profile; Avidin beads, compound fluorescence 488/530 nm, flow cytometry; active compounds read high; fluorescence (KMESF) at 10 µM; actives 0.38% (n = 220,000); AID 1775; in the data active = fluorescence above about 47
Pemphigus Ab inh: inhibitors of pemphigus antibody binding to human desmoglein-3. DSG3-coupled beads, scFv-anti-DSG3-GFP binding, flow cytometry; active compounds read low. binding (percent of control), % at 10 µM. actives 0.48% (n = 310,000);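 active = binding more than 3 SD below its plate's average and above zero; inconclusive = below that plate limit but binding exactly zero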;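 also: hits lower antibody fragment binding to DSG3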
Arrestin-AP2 inh: human beta-arrestin and AP2 interaction inhibition; FITC-arrestin peptide / GST-AP2 beads, flow cytometry; AP2 beta2 appendage carries R879A mutation; inhibition, % at 10 µM; actives 0.31% (n = 340,000);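 active = inhibition above a set limit, near 3 SD of compounds lacking own fluorescence, cut at about 54% in these data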;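 also: plate controls were DMSO wells for no effect and 5 µM unlabelled arrestin peptide for full effect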
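System: GST-tagged AP2 beta2-adaptin appendage (R879A) on 4 µm glutathione beads / Reagent: FITC-arrestin peptide, 50 nM / Detection: HyperCyt-sampled flow cytometry, FL1 channel, ex 488/em 535 nm / Timing: 12 min plus 1 h, RT / Buffer or medium: PBS plus Tween 20 (0.05%) and BSA (0.1%)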
GSH fluor: GSH bead compound fluorescence profile; fluorescence (KMESF) at 10 µM; AID 1776; GSH beads flow cytometry, compound fluorescence 488/530 nm; active compounds read high; actives 0.25% (n = 190,000); in the data active = fluorescence above about 89;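 also: glutathione beads carrying GST-tagged Bcl family fusion proteins plus one bare bead set; values are compound well signal with DMSO vehicle wells as background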
Arr AP2 CP1: human beta-arrestin and AP2 interaction inhibition, cherry pick; GST-AP2 beads, FITC arrestin peptide binding, flow cytometry; GST-fused beta2-adaptin appendage, R879A mutant; AID 504908; actives 2% (n = 1,300); shares compounds with Arrestin-AP2 inh; inhibition, % at 10 µM;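 active = inhibition above a set limit, roughly 3 SD of non-fluorescent compound noise, cut at about 38% in these data; inactive = inhibition at or below that limit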;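 also: loss of bead fluorescence from 50 nM FITC arrestin peptide bound to appendage; 0% = negative control wells and 100% = excess unlabelled arrestin peptide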
Target sequence (P63010 whole entry, looked up, the tested form may be a part, one chain of several): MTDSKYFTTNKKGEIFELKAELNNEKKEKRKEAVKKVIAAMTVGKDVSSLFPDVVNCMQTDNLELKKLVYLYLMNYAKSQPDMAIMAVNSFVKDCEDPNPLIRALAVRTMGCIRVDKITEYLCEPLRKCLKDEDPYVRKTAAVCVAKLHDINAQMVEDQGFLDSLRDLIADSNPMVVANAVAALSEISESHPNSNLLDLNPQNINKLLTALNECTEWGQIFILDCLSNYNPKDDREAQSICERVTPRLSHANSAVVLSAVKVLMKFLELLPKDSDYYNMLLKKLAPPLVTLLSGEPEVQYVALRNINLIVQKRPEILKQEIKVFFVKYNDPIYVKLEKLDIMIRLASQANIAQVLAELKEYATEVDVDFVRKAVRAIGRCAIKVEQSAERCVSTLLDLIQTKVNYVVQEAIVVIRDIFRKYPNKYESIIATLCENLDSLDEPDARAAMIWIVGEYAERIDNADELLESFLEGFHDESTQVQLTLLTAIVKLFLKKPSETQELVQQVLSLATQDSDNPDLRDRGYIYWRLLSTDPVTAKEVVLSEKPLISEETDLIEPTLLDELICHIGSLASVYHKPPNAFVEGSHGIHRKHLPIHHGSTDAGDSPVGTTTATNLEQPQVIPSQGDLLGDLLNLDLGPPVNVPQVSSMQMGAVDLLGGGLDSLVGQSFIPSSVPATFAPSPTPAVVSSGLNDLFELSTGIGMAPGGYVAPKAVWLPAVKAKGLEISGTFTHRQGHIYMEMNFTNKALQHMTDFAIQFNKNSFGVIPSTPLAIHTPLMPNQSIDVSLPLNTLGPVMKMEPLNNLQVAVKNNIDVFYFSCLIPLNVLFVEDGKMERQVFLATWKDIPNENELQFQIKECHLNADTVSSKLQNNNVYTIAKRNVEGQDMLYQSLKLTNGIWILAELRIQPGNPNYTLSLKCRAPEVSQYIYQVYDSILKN
GST-FITC bead: GST-GSH bead binding interference, counter-screen. AID 588338. actives 2% (n = 1,300). GST-fluorescein binding to GSH beads, fluorescence. shares compounds with Arrestin-AP2 inh. inhibition, % at 10 µM;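 active = inhibition above 50%, about 3 SD of the inhibition seen with non-fluorescent compounds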;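 also: fluorescein maleimide labelled GST captured on 4 micron glutathione beads; higher means more loss of bead fluorescence from quenching or blocked binding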
* hit, by the source's call; ? = inconclusive; . = no result shown.

SMILES	Avidin bead fluor	Pemphigus Ab inh	Arrestin-AP2 inh	GSH fluor	Arr AP2 CP1	GST-FITC bead
O=[N+]([O-])c1ccc(NS(=O)(=O)c2cccc3cccnc23)cc1	.	100.0	55.4*	.	-1.9	-1.9
CCOC(=O)c1c(NC(=O)c2ccc(Br)o2)sc(C)c1CC	12	111.1	98.3*	35	-0.5	-9.7
Cc1ccc(S(=O)(=O)N2CCCC(C(=O)NC3CCCC3)C2)cc1Cl (stereo not given)	.	106.9	56.7*	.	-10.1	-0.3
CC(OC(=O)c1nn(C(C)C)c(=O)c2ccccc12)C(=O)Nc1ncc(Cl)cc1Cl (stereo not given)	1	120.7	61.0*	9	-8.8	1.4
CCCCn1c(N)c(N(C)C(=O)c2ccccc2Oc2ccccc2)c(=O)[nH]c1=O	.	.	-1.2	.	.	.
CCOC(=O)C(=Cc1ccc(OCc2ccc([N+](=O)[O-])cc2)c(OC)c1)C(=O)OCC	12	99.0	81.5*	31	-21.4	-6.2
CCOc1cc(/C=N/Nc2cccc(C(=O)O)c2)ccc1OCC(=O)N1CCCCC1	11	101.7	-0.4	13	.	.
COc1cc(C)c(S(=O)(=O)N2CCCC2)cc1C(C)C	8	95.7	57.2*	13	-4.9	2.3
CCCn1c(NC(=S)Nc2ccccc2)nc2ccccc21	3	97.3	62.7*	7	-13.9	4.4
CCOC(=O)N1CCN(C(=O)c2ccc3c(=O)n(-c4ccccc4F)c(=S)[nH]c3c2)CC1	6	124.9	-2.9	13	.	.
O=C(CN1c2ccccc2S(=O)(=O)c2ccccc21)NCc1ccccc1	.	?	63.9*	.	-6.0	-3.8
CC[N+](CC)(CCCCS(=O)(=O)[O-])CCNP1(=O)C=C(c2ccccc2)OC(c2ccccc2)=C1	9	104.3	0.1	16	.	.
CCNC(=S)N/N=C/c1sc(N2CCCCC2)nc1-c1cccs1	4	118.9	105.6*	10	-0.4	-2.9
O=C1N/C(=C/c2cccn2-c2ccc(F)cc2)C(=O)N1Cc1ccccc1F	3	89.6	105.2*	9	7.8	1.8
COc1ccc(CNC(=O)CN(C(=O)c2csnn2)c2ccc(C(C)=O)cc2)cc1	.	.	-9.3	.	.	.
Cc1ccc(-c2csc(/C=C3\SC(C)C(=O)N3CC(=O)Nc3ccccc3F)n2)cc1 (stereo not given)	8	89.5	7.9	.	.	.
CSc1ccc(C(=O)C2CCCN(C(=O)c3nn(C)c(=O)c4ccccc34)C2)cc1 (stereo not given)	10	100.9	57.9*	11	4.8	-3.7
COc1ccc(NC(=O)c2ccc3nc[nH]c3c2)cc1	.	114.5	60.4*	.	13.7	0.5
O=C(/C=C/c1ccc(S(=O)(=O)NCc2ccco2)cc1)N1CCN(c2ccccc2)CC1	10	107.6	-12.5	12	.	.
O=C(/C=C/c1cccs1)Nc1cccnc1	1	95.4	55.8*	5	2.0	0.5
COCC(C)n1c(SCC(=O)NC(=O)Cc2ccccc2)nc2ccccc2c1=O (stereo not given)	.	110.8	-4.3	.	.	.
CN(C)c1ncc(C2=C(Cl)C(=O)C(N3CCCC3)=C(Cl)C2=O)s1	1	96.2	88.2*	3	77.1*	27.0
O=c1oc2ccccc2c2c1C(c1ccc(Cl)cc1)Nc1ccc3ccccc3c1-2 (stereo not given)	10	93.3	84.7*	7	-5.4	-1.0
O=C(CN1CCOCC1)Nc1ccc(Cl)cn1	.	110.0	54.2*	.	9.9	7.7
COc1cc(/C=N/NC(=O)c2cccnc2)ccc1OCC(=O)Nc1ccc(C)cc1	15	101.3	91.0*	9	1.1	-5.4
SMILES	Avidin bead fluor	Pemphigus Ab inh	Arrestin-AP2 inh	GSH fluor	Arr AP2 CP1	GST-FITC bead
CCOC(=O)C1CCN(c2cc3c(cc2NC(=O)c2ccc(F)cc2)n(C)c(=O)n3C)CC1	.	107.6	36.1	.	-8.6	-4.6
CC(C(=O)N1CCc2ccccc21)N1CCN(Cc2ccc(Cl)cc2)CC1 (stereo not given)	.	95.1	-6.2	.	.	.
CN(C)c1ccc(/C=N\Nc2nc(-c3ccccc3)cc(=O)[nH]2)cc1	11	93.1	102.1*	9	-2.4	-2.4
CC(C)Cn1c(N)c(C(=O)COC(=O)c2cc(F)cc(F)c2)c(=O)n(C)c1=O	31	102.1	21.2	24	.	.
CCOc1ccc(-c2nc(CSCC(=O)NCc3ccco3)c(C)o2)cc1	9	96.8	98.4*	11	5.1	-6.8
Cc1sc2c(c1C)c(=O)nc1n2Cc2ccccc2-1	10	.	.	9	.	.
Cc1cc(C)c(NC(=O)CSc2nnc(SCC(=O)Nc3c(C)cc(C)cc3C)n2N)c(C)c1	5	98.6	90.8*	15	-7.9	-8.8
COc1ccc(CNC(=O)CN(C)S(=O)(=O)c2ccc3c(c2)c(=O)n(C)c(=O)n3C)cc1	.	109.8	11.6	.	.	.
CN1CCN(S(=O)(=O)c2cccc(C(=O)NC3CCCC3)c2)CC1	.	97.1	60.1*	.	2.9	3.3
CC(=O)Oc1ccc(-c2ccc(C(=O)OCC(=O)c3c(N)n(C)c(=O)n(C)c3=O)cc2)cc1	.	113.0	2.0	.	.	.
O=C(NCCNC1CCC(c2ccccc2)CC1)c1cccs1 (stereo not given)	8	101.0	26.6	16	.	.
CO/N=C/C(c1ccc(Cl)nc1)S(=O)(=O)c1ccccc1 (stereo not given)	.	87.1	57.4*	.	13.9	-2.7
Cn1nc(C(=O)N2CCCC2)c2ccccc2c1=O	8	.	3.2	19	.	.
Nc1ncc(-n2cncn2)c(-c2ccc(Cl)cc2)n1	10	99.5	55.6*	18	-10.9	-1.6
CCCCNC(=S)N/N=C/c1ccc(OCC(=O)Nc2c(C)cc(C)cc2C)c(OC)c1	8	93.1	102.9*	13	1.6	-2.4
CCOc1ccc(C(CC(=O)O)NC(=O)c2sc3ccccc3c2Cl)cc1 (stereo not given)	7	113.1	104.2*	19	-4.5	-4.4
O=C(CNC(=S)NC(=O)c1ccccc1Br)c1ccccc1	9	6.1*	102.3*	17	27.4	9.6
Cc1ccc(-c2nnc(SCC(=O)N/N=C/c3ccccc3C(=O)O)n2C2CCCCC2)cc1	.	98.7	67.9*	.	4.0	-5.1
CC(=O)c1ccc(N2CCN(C(=O)c3ccc(S(=O)(=O)NCc4ccco4)cc3)CC2)cc1	.	102.2	-8.6	.	3.2	-4.8
Cc1ccc(S(=O)(=O)N2CCOCC2)cc1NC(=O)COC(=O)c1ccc(Cl)s1	.	112.2	0.6	.	.	.
NC(=O)CSc1nc(N)c2c3c(sc2n1)CCCCC3	23	103.2	26.8	11	.	.
CCOc1ccc(S(=O)(=O)N2CCCC(C(=O)NCc3cccnc3)C2)cc1Cl (stereo not given)	.	102.4	5.1	.	.	.
CC(C)CCn1cnc2c(sc3nc4c(cc32)CSC(C)(C)C4)c1=O	5	100.0	104.5*	11	-4.8	8.5
